Laboratory results reported in ChEMBL document CHEMBL3232844, “Synthesis and structure activity relationships of schweinfurthin indoles” (2014).

Experiments:
Type in all cases: functional
SF-295 = assay: Cytotoxicity against human SF295 cells
In short: (§1)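 Tested in a 60-cell-line human tumor panel screen; the read-out is growth inhibition, reported as GI50 for each cell line.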

[1] = Cytotoxicity against human NCI-ADR-RES cells; in short: as §1
TK-10 = assay: Cytotoxicity against human TK10 cells
In short: (§2)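 Cell line run as part of the 60-cell-line screening panel; growth inhibition was reported as a GI50 for each line.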

DU-145 = assay: Cytotoxicity against human DU145 cells; in short: as §1
SNB-19 = assay: Cytotoxicity against human SNB19 cells; in short: as §1
HOP-62 = assay: Cytotoxicity against human HOP62 cells; in short: as §1
SK-MEL-2 = assay: Cytotoxicity against human SK-MEL-2 cells; in short: as §1
KM12 = assay: Cytotoxicity against human KM12 cells; in short: as §1
MDA-MB-468 = assay: Cytotoxicity against human MDA-MB-468 cells; in short: as §1
ACHN = assay: Cytotoxicity against human ACHN cells; in short: as §1
HT-29 = assay: Cytotoxicity against human HT-29 cells; in short: as §1
BT-549 = assay: Cytotoxicity against human BT549 cells; in short: as §1
A549 = assay: Cytotoxicity against human A549 cells; in short: as §1
M14 = assay: Cytotoxicity against human M14 cells; in short: as §1
LOX IMVI = assay: Cytotoxicity against human LOXIMVI cells; in short: as §1
SNB-75 = assay: Cytotoxicity against human SNB75 cells; in short: as §2
SN12C = assay: Cytotoxicity against human SN12C cells; in short: as §1
SK-OV-3 = assay: Cytotoxicity against human SKOV3 cells; in short: as §1
CCRF-CEM = assay: Cytotoxicity against human CCRF-CEM cells
[2] = Cytotoxicity against human OVCAR4 cells; in short: as §1
HL-60(TB) = assay: Cytotoxicity against human HL-60(TB) cells
In short: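 Tested within the NCI 60-cell-line screen, with GI50 as the read-out. Values are the average of two independent experiments. The lowest concentration tested was 10 nM.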

SF-539 = assay: Cytotoxicity against human SF539 cells; in short: as §1
NCI-H226 = assay: Cytotoxicity against human NCI-H226 cells; in short: as §1
COLO 205 = assay: Cytotoxicity against human COLO205 cells; in short: as §1
IGROV-1 = assay: Cytotoxicity against human IGROV1 cells; in short: as §1
RXF 393 = assay: Cytotoxicity against human RXF393 cells; in short: as §1
[3] = Cytotoxicity against human HCT15 cells; in short: as §1
[4] = Cytotoxicity against human OVCAR8 cells; in short: as §1
K562 = assay: Cytotoxicity against human K562 cells; in short: as §1
CAKI-1 = assay: Cytotoxicity against human Caki1 cells; in short: as §1
[5] = Cytotoxicity against human UACC257 cells; in short: as §2
A498 = assay: Cytotoxicity against human A498 cells; in short: as §1
SF-268 = assay: Cytotoxicity against human SF268 cells; in short: as §1
HCC 2998 = assay: Cytotoxicity against human HCC2998 cells; in short: as §1
HCT-116 = assay: Cytotoxicity against human HCT116 cells; in short: as §1
786-0 = assay: Cytotoxicity against human 786-0 cells; in short: as §1
MDA-MB-435 = assay: Cytotoxicity against human MDA-MB-435 cells; in short: as §1
MDA-MB-231 = assay: Cytotoxicity against human MDA-MB-231 cells; in short: as §1
[6] = Cytotoxicity against human UO31 cells; in short: as §2
SR = assay: Cytotoxicity against human SR cells; in short: as §2
NCI-H23 = assay: Cytotoxicity against human NCI-H23 cells; in short: as §1
[7] = Cytotoxicity against human UACC62 cells; in short: as §2
NCI-H322M = assay: Cytotoxicity against human NCI-H322M cells; in short: as §1
[8] = read-out: pLC50 (the source's name) (converted)

## COc1cc(/C=C/c2cc(O)c3c(c2)C[C@@H]2C(C)(C)[C@H](O)CC[C@@]2(C)O3)cc2[nH]cc(CC=C(C)C)c12
SF-295; read-out: GI50
  GI50: < 0.023 µM
SF-295; read-out: pGI50 (converted)
  GI50: 0.0234 µM
SF-295; [8]
  CC50: 6.46 µM
SF-295; read-out: pTGI (converted)
  TGI: 0.115 µM
[1]
  GI50: 7.59 µM
[1]; [8]
  CC50: 85.1 µM
[1]; read-out: pTGI (converted)
  TGI: 46.8 µM
TK-10
  GI50: 8.32 µM
  LC50: 69.2 µM
TK-10; read-out: pTGI (converted)
  TGI: 40.7 µM
DU-145
  GI50: 5.25 µM
  LC50 (50% lethal concentration): 64.6 µM
DU-145; read-out: pTGI (converted)
  TGI: 39.8 µM
SNB-19
  GI50: 0.575 µM
SNB-19; [8]
  CC50: 64.6 µM
SNB-19; read-out: pTGI (converted)
  TGI: 35.5 µM
HOP-62
  GI50: 0.0501 µM
HOP-62; [8]
  CC50: 40.7 µM
HOP-62; read-out: pTGI (converted)
  TGI: 1.7 µM
SK-MEL-2
  GI50: 0.105 µM
SK-MEL-2; [8]
  CC50: 50.1 µM
SK-MEL-2; read-out: pTGI (converted)
  TGI: 5.25 µM
KM12
  GI50: 2.95 µM
KM12; [8]
  CC50: 33.1 µM
KM12; read-out: pTGI (converted)
  TGI: 10.2 µM
MDA-MB-468
  GI50: 0.182 µM
  LC50: 67.6 µM
MDA-MB-468; read-out: pTGI (converted)
  TGI: 4.79 µM
ACHN
  GI50: 3.63 µM
  LC50 (concentration killing 50% of cells): 61.7 µM
ACHN; read-out: pTGI (converted)
  TGI: 38 µM
HT-29
  GI50: 0.832 µM
HT-29; [8]
  CC50: 21.4 µM
HT-29; read-out: pTGI (converted)
  TGI: 5.37 µM
BT-549
  GI50: 0.479 µM
BT-549; [8]
  CC50: 67.6 µM
BT-549; read-out: pTGI (converted)
  TGI: 41.7 µM
A549
  GI50: 2.4 µM
A549; [8]
  CC50: 67.6 µM
A549; read-out: pTGI (converted)
  TGI: 38.9 µM
M14
  GI50: 0.537 µM
M14; [8]
  CC50: 64.6 µM
M14; read-out: pTGI (converted)
  TGI: 32.4 µM
LOX IMVI
  GI50: 0.282 µM
LOX IMVI; [8]
  CC50: 30.9 µM
LOX IMVI; read-out: pTGI (converted)
  TGI: 6.61 µM
SNB-75
  GI50: 0.01 µM
SNB-75; [8]
  CC50: 64.6 µM
SNB-75; read-out: pTGI (converted)
  TGI: 10.5 µM
SN12C
  GI50: 8.51 µM
  LC50: 75.9 µM
SN12C; read-out: pTGI (converted)
  TGI: 45.7 µM
SK-OV-3
  GI50: 4.68 µM
  LC50: 77.6 µM
SK-OV-3; read-out: pTGI (converted)
  TGI: 39.8 µM
CCRF-CEM
  GI50: 0.0871 µM
CCRF-CEM; [8]
  CC50: > 100 µM
CCRF-CEM; read-out: pTGI (converted)
  TGI: 14.8 µM
[2]; OVCAR-4
  GI50: 10.7 µM
[2]; OVCAR-4, read-out: pLC50 (the source's name) (converted)
  CC50: 77.6 µM
[2]; OVCAR-4, read-out: pTGI (converted)
  TGI: 47.9 µM
HL-60(TB)
  GI50: 0.0646 µM
HL-60(TB); [8]
  CC50: 79.4 µM
HL-60(TB); read-out: pTGI (converted)
  TGI: 18.2 µM
SF-539
  GI50: 0.01 µM
SF-539; [8]
  CC50: 24.5 µM
SF-539; read-out: pTGI (converted)
  TGI: 4.47 µM
NCI-H226
  GI50: 8.32 µM
NCI-H226; [8]
  CC50: 72.4 µM
NCI-H226; read-out: pTGI (converted)
  TGI: 33.1 µM
COLO 205
  GI50: 4.17 µM
COLO 205; [8]
  CC50: 21.4 µM
COLO 205; read-out: pTGI (converted)
  TGI: 9.33 µM
IGROV-1
  GI50: 5.01 µM
IGROV-1; [8]
  CC50: 89.1 µM
IGROV-1; read-out: pTGI (converted)
  TGI: 45.7 µM
RXF 393
  GI50: 0.01 µM
  LC50: 8.51 µM
RXF 393; read-out: pTGI (converted)
  TGI: 0.0339 µM
[3]; HCT-15
  GI50: 0.209 µM
[3]; HCT-15, read-out: pLC50 (the source's name) (converted)
  CC50: 36.3 µM
[3]; HCT-15, read-out: pTGI (converted)
  TGI: 4.9 µM
[4]; OVCAR-8
  GI50: 11.5 µM
[4]; OVCAR-8, read-out: pLC50 (the source's name) (converted)
  CC50: 79.4 µM
[4]; OVCAR-8, read-out: pTGI (converted)
  TGI: 47.9 µM
K562
  GI50: 0.138 µM
K562; [8]
  CC50: > 100 µM
K562; read-out: pTGI (converted)
  TGI: 9.77 µM
CAKI-1
  GI50: 0.245 µM
  LC50: 79.4 µM
CAKI-1; read-out: pTGI (converted)
  TGI: 17 µM
[5]; UACC-257
  GI50: 14.5 µM
[5]; UACC-257, read-out: pLC50 (the source's name) (converted)
  CC50: 77.6 µM
[5]; UACC-257, read-out: pTGI (converted)
  TGI: 49 µM
A498
  GI50: 0.0661 µM
A498; [8]
  CC50: 44.7 µM
A498; read-out: pTGI (converted)
  TGI: 2.69 µM
SF-268
  GI50: 0.851 µM
SF-268; [8]
  CC50: 69.2 µM
SF-268; read-out: pTGI (converted)
  TGI: 38.9 µM
HCC 2998
  GI50: 6.03 µM
HCC 2998; [8]
  CC50: 67.6 µM
HCC 2998; read-out: pTGI (converted)
  TGI: 37.2 µM
HCT-116
  GI50: 0.339 µM
HCT-116; [8]
  CC50: 64.6 µM
HCT-116; read-out: pTGI (converted)
  TGI: 36.3 µM
786-0
  GI50: 0.01 µM
  LC50 (concentration killing 50% of cells): 21.4 µM
786-0; read-out: pTGI (converted)
  TGI: 2.45 µM
MDA-MB-435
  GI50: 0.437 µM
MDA-MB-435; [8]
  CC50: 95.5 µM
MDA-MB-435; read-out: pTGI (converted)
  TGI: 38 µM
MDA-MB-231
  GI50: 0.891 µM
  LC50: 45.7 µM
MDA-MB-231; read-out: pTGI (converted)
  TGI: 9.77 µM
[6]; UO-31
  GI50: 0.129 µM
  LC50: 69.2 µM
[6]; UO-31, read-out: pTGI (converted)
  TGI: 21.4 µM
SR
  GI50: 0.155 µM
SR; [8]
  CC50: > 100 µM
SR; read-out: pTGI (converted)
  TGI: 32.4 µM
NCI-H23
  GI50: 1.55 µM
NCI-H23; [8]
  CC50: 66.1 µM
NCI-H23; read-out: pTGI (converted)
  TGI: 26.9 µM
[7]; UACC-62
  GI50: 0.1 µM
[7]; UACC-62, read-out: pLC50 (the source's name) (converted)
  CC50: 33.9 µM
[7]; UACC-62, read-out: pTGI (converted)
  TGI: 0.955 µM
NCI-H322M
  GI50: 18.2 µM
NCI-H322M; [8]
  CC50: 77.6 µM
NCI-H322M; read-out: pTGI (converted)
  TGI: 49 µM
